Assay results pooled from the literature.
Compare with care: the assays were run in different laboratories.
Target: Activin receptor type-1B (ACVR1B, Homo sapiens, UniProt P36896)
Residues used in one study (P36896 24-505): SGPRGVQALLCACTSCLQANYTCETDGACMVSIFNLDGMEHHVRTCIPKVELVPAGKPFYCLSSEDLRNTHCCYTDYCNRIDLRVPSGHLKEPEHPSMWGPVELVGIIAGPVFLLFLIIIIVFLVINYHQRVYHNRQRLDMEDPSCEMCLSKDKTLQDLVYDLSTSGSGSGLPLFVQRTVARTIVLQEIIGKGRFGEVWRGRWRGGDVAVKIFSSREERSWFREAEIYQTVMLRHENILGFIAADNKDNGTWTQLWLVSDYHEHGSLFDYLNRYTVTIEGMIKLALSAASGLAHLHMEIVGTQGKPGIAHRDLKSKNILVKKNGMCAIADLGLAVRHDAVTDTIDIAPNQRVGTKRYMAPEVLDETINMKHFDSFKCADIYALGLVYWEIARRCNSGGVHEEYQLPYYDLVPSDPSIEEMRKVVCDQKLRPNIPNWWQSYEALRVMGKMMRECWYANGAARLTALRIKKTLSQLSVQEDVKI

| SMILES | test | setting | measurement | result |
| --- | --- | --- | --- | --- |
| Cn1cc(Cl)c2c(Oc3c(F)cc(Nc4cc(Cl)nc(N)n4)cc3F)ccnc21 | cell-free assay, competition with immobilised ligand | 0.1 µM | remaining binding | 98% |
| Cc1ccc(NC(=O)c2ccc(C)c(C(F)(F)F)c2)cc1C#Cc1nn(C2CCC(O)CC2)c2ncnc(N)c12 (stereo not drawn) | cell-free assay | 10 µM | remaining signal | 79% |
| O=C1NC(=O)c2cc(Nc3ccc(F)cc3)c(Nc3ccc(F)cc3)cc21 | cell-free assay | 0.5 µM | remaining signal | 94.2% |
| CC1(C)NC(=O)c2[nH]c3c(Cl)c(Cl)ccc3c2C1C#N (stereo not drawn) | thermal stability, DSF | 10 µM | ΔTm | 1.6 °C |
| CCCOc1ccc(OC)c(F)c1C(=O)c1ccc(C(=O)N[C@@H]2CNC[C@H]2NC(=O)c2ccc3[nH]ncc3c2)cc1 | enzyme activity, inhibitor | 10 µM | remaining activity | 91% |
| C[C@@H](c1cccc(C#N)c1)n1cc(Cl)cc(C(N)=O)c1=N | cell-free assay, competition with immobilised ligand | 1 µM | remaining binding | 100% |
| COc1cc2ncnc(Nc3ccc(Oc4ccccc4)cc3C)c2cc1OC | enzyme activity, inhibitor | 1 µM | inhibition | -2% |
| CNC(=O)c1cc(Oc2ccc(NC(=O)Nc3ccc(Cl)c(C(F)(F)F)c3)cc2)ccn1 | cell-free assay, inhibitor | 0.3 µM | inhibition | -6% |
| COc1cc(-c2cc(-c3ccc(N4CCNCC4)cc3)cnc2C)cc(OC)c1OC | enzyme activity, inhibitor | 0.1 µM | inhibition | 9% |
| CC(C)(C)c1nc2c(s1)c1nc(N)ncc1c1ccc(NS(=O)(=O)c3c(F)cccc3F)c(F)c12 | enzyme activity, inhibitor, radiometric | 1 µM | remaining activity | 84% |
| CN(C)C1CCN(CC#Cc2nn(C3CCCC3)c3nc(NCc4ccccc4)ncc23)C1 (stereo not drawn) | enzyme activity, inhibitor, FRET | 0.1 µM | inhibition | 0% |
| CS(=O)(=O)Nc1cccc(-c2csc(NC(=O)CSc3nc4nccnc4c(=O)n3CCc3ccccc3)n2)c1 | enzyme activity, inhibitor | 10 µM | inhibition | 2% |
| Cc1ccc(Nc2nccc(N(C)c3ccc4c(C)n(C)nc4c3)n2)cc1S(N)(=O)=O | cell-free assay, inhibitor | 10 µM | inhibition | 17% |
| Clc1ccc(Nc2nnc(Cc3ccncc3)c3ccccc23)cc1 | cell-free assay | 0.5 µM | remaining signal | 108% |
| c1ccc(N2CCN(Cc3nc4ccccc4[nH]3)CC2)nc1 | cell-free assay, competition with immobilised ligand | 1 µM | remaining binding | 85% |
| Nc1ncnc2occ(-c3ccc(NC(=O)Nc4cc(C(F)(F)F)ccc4F)cc3)c12 | cell-free assay | 20 µM | remaining signal | 99% |
| Cc1ccc(C(=O)Nc2ccc(CN3CCN(C)CC3)c(C(F)(F)F)c2)cc1C#Cc1cnc2cccnn12 | enzyme activity | 23.5 nM | remaining activity | 100% |
| CCN(CC)CCNC(=O)c1c(C)[nH]c(/C=C2\C(=O)Nc3ccc(F)cc32)c1C | cell-free assay | 0.5 µM | remaining signal | 101% |
| Cc1sc(C(=O)NC2COC2)cc1-n1cc(NC(=O)Nc2c(F)cccc2Cl)cn1 | enzyme activity, inhibitor | 10 µM | remaining activity | 78.5% |
| C[C@H](c1ccc(F)cc1)N(Cc1cccc(C(=O)O)c1)C(=O)c1cnc2ccccc2c1 | cell-free assay, competition with immobilised ligand | 1 µM | remaining binding | 100% |
| Cc1cnc(NC2CCOCC2)nc1-n1cnc(C(=O)NC(CN)c2cc(F)cc(Cl)c2)c1 (stereo not drawn) | enzyme activity, inhibitor, radiometric | 1 µM | remaining activity | 109% |
| Cn1c2c(c3ccc(Cl)c(Cl)c31)C(C#N)C(C)(C)NC2=O (stereo not drawn) | thermal stability, DSF | 10 µM | ΔTm | 2.9 °C |
| Cn1nc(C(=O)NCc2ccc(C(=O)O)cc2)cc1-c1ccc2[nH]ccc2c1 | cell-free assay, competition with immobilised ligand | 0.1 µM | remaining binding | 83% |
| Cn1c2c(Cl)c(Cl)ccc2c2cc[nH]c(=O)c21 | thermal stability, DSF | 10 µM | ΔTm | 3.1 °C |
| O=C(Nc1ccc(Oc2ccc(F)cc2)cc1)N1CCc2ncccc2[C@H]1c1ccc(F)cc1 | cell-free assay, competition with immobilised ligand | 1 µM | remaining binding | 94% |
| O=C(Nc1cnn(-c2csc(C(=O)NC3COC3)c2)c1)Nc1c(F)cccc1Cl | enzyme activity, inhibitor | 5 µM | remaining activity | 82% |
| Cn1c2c(Cl)c(Cl)ccc2c2cc(N)[nH]c(=O)c21 | thermal stability, DSF | 10 µM | ΔTm | 3.9 °C |
| CO[C@@H](C)c1c(Nc2ccc([C@H](N(C)C(=O)C3CCS(=O)(=O)CC3)C(F)(F)F)cc2)cnc2cc(Cl)nn12 | cell-free assay, competition with immobilised ligand | 1 µM | remaining binding | 72% |
| Cn1c2c(c3ccc(Cl)c(Cl)c31)C(C#N)C1(CCOCC1)NC2=O (stereo not drawn) | thermal stability, DSF | 10 µM | ΔTm | 0.2 °C |
| CN([C@@H]1CCc2c(CC(=O)O)c3cc(S(C)(=O)=O)ccc3n2C1)S(=O)(=O)c1ccc(F)cc1 | cell-free assay, competition with immobilised ligand | 1 µM | remaining binding | 99% |
